Reference: ChEMBL document CHEMBL2146414, “Lignan derivatives from Krameria lappacea roots inhibit acute inflammation in vivo and pro-inflammatory mediators in vitro” (J Nat Prod, 2011)
Activity calls are given as the source filed them. No cut-off for these calls is given here.

Columns and labels:
Mus musculus [1] = experiment: Antiinflammatory activity in CD1 mouse ear dermatitis model assessed as inhibition of Croton oil-induced ear edema at 0.30 umol administered topically per cm'2 of ear measured after induction of dermatitis relative to untreated control; format: functional
Method in brief: (§1)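 Male CD-1 mice (28–32 g), anesthetized with ketamine 145 mg/kg i.p.; right ear (about 1 cm2) given 80 μg croton oil in 15 μL acetone, with test substance co-applied in acetone; left ear left untreated. Controls received irritant only. 6 mm punches taken from both ears; edema = weight difference treated minus untreated; % inhibition vs controls. ID50 by graphic interpolation of log dose–effect curves; ANOVA with Dunnett's test.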

[2] = molecular target: T1, Glucocorticoid receptor (Homo sapiens) (UniProt P04150); experiment: Activation of GR transfected in HEK293 cells at 10 uM after 18 hrs by firefly luciferase reporter gene-based luminescence assay; format: cell-based
T1 sequence (whole entry): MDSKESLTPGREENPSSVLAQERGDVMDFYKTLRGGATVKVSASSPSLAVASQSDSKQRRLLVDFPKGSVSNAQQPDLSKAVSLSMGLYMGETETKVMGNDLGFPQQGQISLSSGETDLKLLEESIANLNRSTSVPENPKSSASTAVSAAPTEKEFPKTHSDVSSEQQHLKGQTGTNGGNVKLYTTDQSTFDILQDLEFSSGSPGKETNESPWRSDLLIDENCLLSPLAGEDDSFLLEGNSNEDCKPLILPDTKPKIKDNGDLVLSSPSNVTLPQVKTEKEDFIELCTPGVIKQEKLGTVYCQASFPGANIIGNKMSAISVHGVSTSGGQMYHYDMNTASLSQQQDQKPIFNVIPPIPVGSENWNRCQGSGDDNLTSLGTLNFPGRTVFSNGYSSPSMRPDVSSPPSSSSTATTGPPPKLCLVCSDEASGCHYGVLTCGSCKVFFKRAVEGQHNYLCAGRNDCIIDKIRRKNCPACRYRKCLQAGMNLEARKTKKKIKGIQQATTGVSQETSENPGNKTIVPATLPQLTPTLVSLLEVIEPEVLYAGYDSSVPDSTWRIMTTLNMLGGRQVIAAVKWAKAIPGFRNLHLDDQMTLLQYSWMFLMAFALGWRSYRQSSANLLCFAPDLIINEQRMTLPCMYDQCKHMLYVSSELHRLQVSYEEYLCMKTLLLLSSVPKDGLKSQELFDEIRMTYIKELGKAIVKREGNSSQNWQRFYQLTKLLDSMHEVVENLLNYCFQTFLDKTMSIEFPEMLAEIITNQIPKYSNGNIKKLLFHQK

Prostaglandin E synthase = molecular target: T2, Prostaglandin E synthase (Homo sapiens, UniProt O14684); experiment: Inhibition of mPGES1 in IL-1beta treated human A549 cell microsomal membrane assessed as inhibition of PGE2 formation incubated for 15 mins before addition of PGH2 by RP-HPLC method; format: microsomes, Microsome
T2 sequence (O14684 whole entry): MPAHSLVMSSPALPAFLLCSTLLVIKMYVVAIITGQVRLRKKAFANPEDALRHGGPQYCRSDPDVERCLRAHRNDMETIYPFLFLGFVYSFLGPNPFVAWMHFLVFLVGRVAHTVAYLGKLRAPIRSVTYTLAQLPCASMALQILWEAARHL

Mus musculus [3] = experiment: Antiinflammatory activity in CD1 mouse ear dermatitis model assessed as inhibition of Croton oil-induced ear edema at 0.10 umol administered topically per cm'2 of ear measured after induction of dermatitis relative to untreated control; format: functional; method in brief: as §1
[4] = test system: Radical scavenging activity; experiment: Antioxidant activity assessed as DPPH free radical scavenging activity up to 100 uM after 30 mins by spectrophotometry; format: functional
[5] = molecular target: T3, Peroxisome proliferator-activated receptor gamma (Homo sapiens) (UniProt P37231); experiment: Activation of PPARgamma transfected in HEK293 cells at 10 uM after 18 hrs by firefly luciferase reporter gene-based luminescence assay; format: cell-based
T3 sequence (whole entry): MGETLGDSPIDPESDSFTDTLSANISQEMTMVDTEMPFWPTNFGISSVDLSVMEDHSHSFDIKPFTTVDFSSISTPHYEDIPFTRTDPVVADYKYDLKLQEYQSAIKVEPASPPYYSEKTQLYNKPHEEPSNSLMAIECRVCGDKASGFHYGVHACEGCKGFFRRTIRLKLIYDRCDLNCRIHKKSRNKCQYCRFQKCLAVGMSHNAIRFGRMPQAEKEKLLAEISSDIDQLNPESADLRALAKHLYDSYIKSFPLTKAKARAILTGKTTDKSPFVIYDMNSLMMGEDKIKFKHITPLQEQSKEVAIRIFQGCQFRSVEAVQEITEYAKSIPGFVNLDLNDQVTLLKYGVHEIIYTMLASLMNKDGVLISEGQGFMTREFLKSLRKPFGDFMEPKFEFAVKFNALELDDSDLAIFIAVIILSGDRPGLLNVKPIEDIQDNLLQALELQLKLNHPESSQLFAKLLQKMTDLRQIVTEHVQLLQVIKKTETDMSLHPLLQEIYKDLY

Mus musculus [6] = experiment: Antiinflammatory activity in CD1 mouse ear dermatitis model assessed as inhibition of Croton oil-induced ear edema at 1 umol administered topically per cm'2 of ear measured after induction of dermatitis relative to untreated control; format: functional; method in brief: as §1
[7] = molecular target: T4, Polyunsaturated fatty acid 5-lipoxygenase (Homo sapiens, UniProt P09917); experiment: Inhibition of 5-lipoxygenase in human neutrophils assessed as inhibition of LTB4 production
T4 sequence (P09917 whole entry): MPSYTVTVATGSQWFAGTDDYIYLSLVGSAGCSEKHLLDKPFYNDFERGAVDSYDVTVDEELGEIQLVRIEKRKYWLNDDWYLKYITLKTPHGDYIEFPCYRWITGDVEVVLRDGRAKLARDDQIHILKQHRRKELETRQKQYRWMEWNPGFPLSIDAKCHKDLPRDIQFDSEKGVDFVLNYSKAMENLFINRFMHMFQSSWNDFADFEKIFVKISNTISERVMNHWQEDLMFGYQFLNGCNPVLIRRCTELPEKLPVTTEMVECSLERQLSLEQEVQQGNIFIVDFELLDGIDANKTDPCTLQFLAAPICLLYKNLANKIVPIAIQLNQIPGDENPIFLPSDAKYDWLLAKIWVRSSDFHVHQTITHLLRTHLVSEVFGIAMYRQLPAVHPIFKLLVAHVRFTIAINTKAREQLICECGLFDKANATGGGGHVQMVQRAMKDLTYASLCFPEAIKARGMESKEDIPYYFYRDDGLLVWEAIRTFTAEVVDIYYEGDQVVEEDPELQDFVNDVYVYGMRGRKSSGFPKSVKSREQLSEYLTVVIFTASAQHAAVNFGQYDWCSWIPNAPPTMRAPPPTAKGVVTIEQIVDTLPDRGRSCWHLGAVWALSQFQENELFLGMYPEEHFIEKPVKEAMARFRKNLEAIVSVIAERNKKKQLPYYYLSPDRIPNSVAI
Method in brief: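 Stimulated human neutrophilic granulocytes; 5-LO-mediated LTB4 formation measured; samples dissolved in ethanol. IC50 from at least three concentrations, duplicates, at least three independent experiments, by nonlinear regression.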

[8] = Inhibition of NFkappaB activity transfected in HEK293 cells pretreated for 1 hr before 6 hrs of LPS challenge by luciferase reporter gene assay; conditions: Homo sapiens

Compound | inhibition (INH) (Mus musculus [1]) [%] | Activity [2] | IC50 (Prostaglandin E synthase) [µM] | inhibition (INH) (Mus musculus [3]) [%] | Activity [4] | Activity [5] | inhibition (INH) (Mus musculus [6]) [%] | IC50 [7] [µM] | IC50 [8] [µM]
C[C@@H]1[C@H](C)[C@@H](c2ccc(O)cc2)O[C@@H]1c1ccc(O)cc1 | 39 | inactive | > 50 | 19 | inactive | inactive | 67 | > 50 | 
C/C=C/c1ccc2oc(-c3ccc(O)cc3O)cc2c1 | 29 | inactive | 7.4 | 15 |  | inactive | 64 | > 50 | 
C/C=C/c1ccc2oc(-c3ccc(O)cc3)cc2c1 | 35 | inactive | 5.3 | 14 | inactive | inactive | 74 | > 50 | 1.4
COc1ccc(-c2cc3cc(CCCO)ccc3o2)c(O)c1 | 50 | inactive | 42 | 25 |  | inactive | 67 | 27.2 | 5.9
C/C=C/c1ccc2c(c1)[C@@H](C)[C@H](c1ccc(O)cc1)O2 | 45 | inactive | 19.5 | 25 | inactive | inactive | 81 | 18.4 | > 20
C[C@@H]1[C@H](C)[C@@H](c2ccc(O)cc2)O[C@H]1c1ccc(O)cc1 | 52 | inactive | > 50 | 14 | inactive | inactive | 72 | > 50 | > 20
COc1cc(O)ccc1-c1cc2cc(CCCO)ccc2o1 | 32 | inactive | > 50 | 13 |  | inactive | 75 | 41.4 | 
C/C=C/c1ccc2oc(-c3ccc(O)cc3OC)cc2c1 [RATANIAPHENOL III] | 35 | inactive | 13.5 | 12 |  | inactive | 70 | > 50 | > 20
C/C=C/c1ccc2oc(-c3ccc(OC)cc3O)cc2c1 [RATANIAPHENOL I] | 33 | inactive | 13 | 9 |  | inactive | 64 | > 50 | 14.7
C/C=C/c1ccc2c(c1)[C@H](CO)[C@@H](c1ccc(O)cc1)O2 | 36 | inactive | 39.5 | 17 | inactive | inactive | 75 | > 50 | 
C/C=C/c1ccc2oc(-c3ccc(O)cc3)c(C)c2c1 [RATANIAPHENOL II] | 41 | inactive | 11 | 13 | inactive | inactive | 75 | > 50 | 
